Screens from PubChem BioAssay.
Shown are actives, neighbours in structure and some others; about 3.8% of the full set was active somewhere.
DENV2 CPE rescue: DENV2-induced cell death inhibition | DENV2-infected cells, cytopathic effect rescue, plate reader | CPE inhibition, % at 9.99 µM | 1.7% of 350,000 active; in the data active = CPE inhibition above about 20%, passing the limit was not always enough; inconclusive = no clear call, values can overlap the other calls; tested in BHK-21 cells;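 also: 0% = median of neutral control wells and 100% = median of positive control wells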
SIRT5 inh: sirtuin-5 (human) deacylase inhibition | Purified SirT5, succinyl-peptide AMC, trypsin-coupled fluorescence | 1.1% of 330,000 active | inhibition, % at 15 µM | Q9NXA8; in the data active = inhibition above about 15%; inconclusive = no clear call, values can overlap the other calls
Target sequence (Q9NXA8 whole entry, looked up): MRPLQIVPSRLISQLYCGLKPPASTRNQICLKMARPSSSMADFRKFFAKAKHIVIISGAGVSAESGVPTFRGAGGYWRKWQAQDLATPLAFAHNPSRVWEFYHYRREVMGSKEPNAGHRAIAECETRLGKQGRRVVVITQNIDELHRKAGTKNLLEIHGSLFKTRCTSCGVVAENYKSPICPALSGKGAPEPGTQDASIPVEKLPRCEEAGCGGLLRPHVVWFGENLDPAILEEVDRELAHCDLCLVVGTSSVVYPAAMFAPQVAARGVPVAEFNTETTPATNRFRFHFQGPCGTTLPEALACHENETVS
Xi reactivation: reactivates the inactive X chromosome in mouse fibroblasts. XiGFP mouse fibroblasts, % GFP-positive cells imaging, 3 d; cells co-treated with 5-aza-dC sensitizer; scaled so ellipticine positive control = 100%. activation, % at 7.58 µM. 0.055% of 360,000 active. AID 743238;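 active = mean normalized replicate activation at least 10% and every replicate at or above 10%; inconclusive = only one of the two criteria met; inactive = mean below 10% and not all replicates reach 10%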;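 also: 0% = median of on-plate neutral control wells and 100% = ellipticine 6 µM median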
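Assay system – SV40-immortalized XiGFP fibroblast cells, line 68-5-11 · Buffer or medium – DMEM supplemented with 5-aza-dC as sensitizing agent · Dosing – one concentration, pinned · Benchmarks – positive control ellipticine, 6 µM final · Times – 3 days compound exposure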
FN deposit inh: fibronectin deposition inhibition; AH1F fibroblasts, Alexa488-fibronectin deposition fluorescence, overnight; inhibition, % at 12.6 µM; 0.086% of 350,000 active; AID 743247;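 active = mean inhibition across replicates of 30% or more, regardless of how many single replicates reach that level; inconclusive = mean under 30% yet at least half of replicates reach 30%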;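 also: positive control wells lacked labelled fibronectin entirely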
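material = AH1F fibroblast monolayer depositing Alexa488-labelled fibronectin into matrix | amount = 10000 AH1F cells/well | buffer or medium = DMEM plus 2% serum, read in PBS | incubation = 1 h cell adhesion before compound, then overnight fibronectin incubation | detection = fluorescence at 485 nm excitation, 525 nm emission | evaluation = percent inhibition as loss of matrix-bound fibronectin fluorescence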
ARNT-TACC3 inh: ARNT/TACC3 interaction disruption; Q9Y6A5; AlphaScreen His-ARNT PAS-B/GST-TACC3 binding, luminescence; TACC3 fragment carries E629A point mutation; inhibition, % at 9.99 µM; 0.66% of 390,000 active; AID 623870;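 active = mean inhibition of replicates at least 50% and at least half of replicates each reaching 50%; inconclusive = half or more replicates reach 50% but mean below 50%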;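 also: 0% = complete ARNT plus TACC3 wells and 100% = ARNT alone without TACC3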
FGF22 binding: shifts melting point of recombinant human FGF22; AID 651658; 1.5% of 340,000 active; recombinant FGF22 thermal shift, SYPRO orange fluorescence; percent of sucrose octasulfate shift, DMSO zero; activity (Tm shift, normalised), % at 9.99 µM;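 active = mean Tm shift, scaled 0 neutral to 100 positive control, at about 1.3% or above, every replicate too, limit read from the data; inconclusive = no clear call, values can overlap the other calls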
Target sequence (Q9HCT0 whole entry, looked up): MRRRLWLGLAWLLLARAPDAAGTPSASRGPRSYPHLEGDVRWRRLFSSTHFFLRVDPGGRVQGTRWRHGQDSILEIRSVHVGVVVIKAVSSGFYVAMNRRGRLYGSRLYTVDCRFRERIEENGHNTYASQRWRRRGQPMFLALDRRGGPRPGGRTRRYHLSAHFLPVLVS
The depositor's hits bear a star; u = inconclusive; x = no result given.

SMILES | DENV2 CPE rescue | SIRT5 inh | Xi reactivation | FN deposit inh | ARNT-TACC3 inh | FGF22 binding
C[C@@H]1CN([C@@H](C)CO)C(=O)Cc2cc(NS(=O)(=O)c3cn(C)cn3)ccc2O[C@H]1CN(C)C | -1.5 | -2.8 | 0.1 | x | -1.8 | 0.0
C[C@H](CO)N1C[C@H](C)[C@@H](CN(C)Cc2ccc(C(F)(F)F)cc2)OCCCC[C@H](C)Oc2ccc(NC(=O)CCC(F)(F)F)cc2C1=O | 6.2 | 8.0 | -1.1 | x | -8.0 | 0.1
COc1ccccc1C(=O)N1C[C@H]2[C@@H](c3ccccc31)[C@@H](CO)N2C(=O)Cc1ccccc1 | u | 10.4 | 0.1 | 5.4 | -4.5 | -1.8
O=C(NCC[C@@H]1CC[C@@H](NS(=O)(=O)c2ccccc2)[C@H](CO)O1)c1ccccc1F | -4.7 | 10.2 | 0.0 | 0.9 | 2.8 | -0.4
O=C(O)C[C@H]1C[C@H]2c3cc(NC(=O)NC4CCCC4)ccc3O[C@H]2[C@@H](CO)O1 | 12.6 | -5.4 | -0.1 | 10.8 | -5.0 | -0.3
Cc1cccc(S(=O)(=O)N2[C@@H]3Cn4c(cccc4=O)[C@H]2[C@@H](C(=O)NC2CCC2)[C@@H]3CO)c1 | 14.3 | 1.5 | -0.1 | x | -2.2 | -0.2
Cc1ccc2cc(/C=C(\C#N)C(N)=O)c(N3CCCCC3)nc2c1 | -2.8 | -5.0 | 0.2 | -3.7 | -1.9 | 0.1
C[C@@H]1CN([C@H](C)CO)C(=O)c2cc(C#Cc3ccc(F)cc3)cnc2O[C@@H]1CN(C)C | 81.1* | -2.3 | 0.8 | x | 5.3 | -0.3
Cc1noc(C)c1S(=O)(=O)Nc1ccc2c(c1)C(=O)N([C@H](C)CO)C[C@@H](C)[C@H](CN(C)C(=O)Nc1ccc(F)cc1)OCCCC[C@@H](C)O2 | 4.7 | 2.5 | 0.1 | -8.0 | -0.6 | 0.0
CC(=O)c1ccc(N2CC(C)(C)C2=O)cc1 | x | -4.6 | 0.5 | 1.4 | x | 43.0*
Cc1ccc(SCCN)cc1C | -1.1 | -2.1 | -0.1 | -4.9 | -13.9 | 43.4*
C[C@H]1CN([C@@H](C)CO)C(=O)CCCn2cc(nn2)CO[C@H]1CN(C)Cc1ccc(C(=O)O)cc1 | 25.2* | -4.4 | -0.3 | -4.6 | x | -0.4
COCCNC(=O)c1ccc(CS(=O)(=O)c2c(Cl)cccc2Cl)o1 | 58.4* | x | 0.0 | -4.1 | -3.0 | -0.2
COc1ccc(C(N)c2csc(Nc3cc(Oc4ccccc4)ncn3)n2)cc1 (configuration not stated) | 53.1* | -0.5 | 0.0 | 9.3 | x | 0.4
Cc1cccc(OCCCC(=O)Nc2ccc(S(=O)(=O)Nc3onc(C)c3C)cc2)c1 | x | x | x | x | -1.2 | x
O=C(CCN1C(=O)/C(=C/c2cccc(Br)c2)SC1=S)Nc1cccnc1 | 5.3 | -1.5 | 0.5 | 1.9 | 7.4 | 1.0
Nc1nc(-c2cc3c(cc2Cl)OCCO3)cs1 | 0.6 | 2.7 | 0.0 | 31.8* | 1.6 | -0.2
COCC(=O)Nc1ccc2c(c1)[C@@H]1C[C@@H](CC(=O)NCc3cc(F)ccc3F)O[C@H](CO)[C@@H]1O2 | -10.5 | x | -0.1 | -2.4 | -5.2 | -0.2
CCOC(=O)c1cc(-c2cccnc2)nn1-c1ccccc1C | -3.0 | -2.0 | 0.1 | 6.9 | -8.1 | 43.5*
CO[C@H]1CN(C)C(=O)c2ccc(NC(=O)Nc3ccccc3)cc2OC[C@H](C)NC[C@@H]1C | 31.6* | -1.7 | 0.5 | -1.7 | x | x
OC[C@H]1Nc2ccc(-c3cccc(F)c3)cc2[C@@H]2[C@H]1CCN2Cc1ccc(F)cc1 | 47.6* | 7.5 | 0.2 | -10.8 | -1.4 | -0.5
CN(C)c1ccc(N/C=C/C(=O)c2ccccc2)cc1 | x | x | x | x | 11.1 | x
O=C(NCCCN1CCOCC1)C(=O)c1c[nH]c2ccccc12 | 4.9 | -0.2 | 0.2 | 3.0 | 9.9 | -0.3
COc1cc(OC)cc(C(=O)OC/C(O)=C(\C#N)c2nc3ccccc3[nH]2)c1 | 60.5* | -4.3 | -0.1 | -3.2 | 0.2 | 0.1
COc1ccc(NC(=O)Nc2ccc3c(c2)C(=O)N([C@@H](C)CO)C[C@H](C)[C@@H](CN(C)Cc2ccc(C(=O)O)cc2)OCCCC[C@H](C)O3)cc1 | 15.4 | 6.4 | 0.0 | x | -6.2 | 0.0
SMILES | DENV2 CPE rescue | SIRT5 inh | Xi reactivation | FN deposit inh | ARNT-TACC3 inh | FGF22 binding
CCCc1cn(CC[C@H]2CC[C@@H](NS(=O)(=O)c3ccc(-c4ccccc4)cc3)[C@@H](CO)O2)nn1 | 0.9 | 4.3 | -0.5 | x | -31.8 | -0.2
CC(=O)Nc1cccc(/C(C)=N/NC(=O)c2cccc(S(=O)(=O)N3CCCC3)c2)c1 | 25.0* | x | 0.0 | 3.4 | x | -0.5
CCCC#Cc1ccc([C@@H]2[C@H]3CN(C(=O)c4cccnc4)CC(=O)N3[C@H]2CO)cc1 | 4.6 | -0.9 | 0.0 | -1.2 | x | x
COc1ccc(CNC(=O)/C(C)=C\C(=O)O)cc1 | -7.5 | -1.4 | -0.2 | 2.8 | x | 43.4*
Cn1c2ccccc2c2nnc(SCC(=O)Nc3ccccc3F)nc21 | -1.9 | 3.4 | 0.1 | 0.7 | -32.3 | 0.0
Cc1[nH]n(-c2ccccc2)c(=O)c1/C=N/NC(=O)c1ccc(O)cc1O | x | x | x | x | 71.4* | x
O=C(Nc1ccc2c(c1)OCO2)N[C@@H]1CC[C@@H](CCNC(=O)C2CCC2)O[C@@H]1CO | 9.0 | -1.3 | 0.0 | x | -7.0 | -0.2
O=C(COC(=O)c1cc(S(=O)(=O)N2CCOCC2)ccc1Cl)NC1CC1 | 2.7 | -3.6 | -0.2 | -6.0 | -0.1 | 0.0
Cc1ccc(C)c(NC(=O)Cn2cnc3c(oc4ccccc43)c2=O)c1 | -5.1 | -2.9 | 0.0 | -0.6 | -1.0 | 44.7*
C[C@@H]1CN([C@@H](C)CO)C(=O)c2cc(C#CCN(C)C)cnc2O[C@@H]1CN(C)C(=O)c1ccc(F)cc1 | 6.2 | 9.5 | -1.1 | x | 2.7 | -0.8
C[C@H]1CN([C@@H](C)CO)C(=O)c2cc(C#CC3CC3)cnc2O[C@@H]1CN(C)C | 69.1* | -2.6 | 0.0 | -5.1 | -1.1 | 0.0
